Test system: C3H/3T3
Experiment: Minimum cytotoxic concentration required to inhibit MSV-induced transformation of C3H/3T3 cells
Assay type: functional
Conditions: Mus musculus
Procedure, shortened: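 Murine embryo fibroblast C3H/3T3 cells examined under the microscope. The value is the minimum concentration at which an alteration of normal cell morphology was seen.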

| SMILES | MCC |
| --- | --- |
| Cc1cn([C@@H]2O[C@H](CO)[C@H](n3cncn3)C2O)c(=O)[nH]c1=O (stereo partly drawn) | > 100 µM |
| Cc1cn([C@@H]2O[C@H](CO)[C@H](n3cccn3)C2O)c(=O)[nH]c1=O (stereo partly drawn) | > 100 µM |
| Cc1cn([C@H]2C[C@@H](NC=O)[C@@H](CO)O2)c(=O)[nH]c1=O | > 100 µM |
| Cc1cn([C@@H]2O[C@H](CO)[C@H](n3ccnc3)C2O)c(=O)[nH]c1=O (stereo partly drawn) | > 100 µM |
| Cc1cn([C@H]2C[C@@H](n3cncn3)[C@@H](CO)O2)c(=O)[nH]c1=O | > 100 µM |
| Cc1cn([C@H]2C[C@@H](n3cccc3)[C@@H](CO)O2)c(=O)[nH]c1=O | > 100 µM |
| Cc1cn([C@H]2C[C@@H](n3ccnn3)[C@@H](CO)O2)c(=O)[nH]c1=O | > 100 µM |
| Cc1cn([C@@H]2O[C@H](CO)C[C@H]2n2cncn2)c(=O)[nH]c1=O | > 100 µM |
| Cc1cn([C@H]2C[C@@H](n3cnnc3)[C@@H](CO)O2)c(=O)[nH]c1=O | > 100 µM |
| Cc1cn([C@H]2C[C@@H](n3ccnc3)[C@@H](CO)O2)c(=O)[nH]c1=O | > 100 µM |
| Cc1cn([C@H]2C[C@@H](n3cccn3)[C@@H](CO)O2)c(=O)[nH]c1=O | > 100 µM |
| Cc1cn([C@@H]2O[C@H](CO)[C@@H](O)C2n2cncn2)c(=O)[nH]c1=O (stereo partly drawn) | > 100 µM |

Test system: MT4
Experiment: Cytotoxic dose required to reduce the viability of normal uninfected MT-4 cells by 50%
Assay type: functional
Conditions: Homo sapiens, read-out: CD50 (the source's name)

| SMILES | CC50 |
| --- | --- |
| Cc1cn([C@@H]2O[C@H](CO)[C@H](n3cncn3)C2O)c(=O)[nH]c1=O (stereo partly drawn) | > 500 µM |
| Cc1cn([C@@H]2O[C@H](CO)[C@H](n3cccn3)C2O)c(=O)[nH]c1=O (stereo partly drawn) | > 100 µM |
| Cc1cn([C@H]2C[C@@H](NC=O)[C@@H](CO)O2)c(=O)[nH]c1=O | 66 µM |
| Cc1cn([C@@H]2O[C@H](CO)[C@H](n3ccnc3)C2O)c(=O)[nH]c1=O (stereo partly drawn) | > 500 µM |
| Cc1cn([C@H]2C[C@@H](n3cncn3)[C@@H](CO)O2)c(=O)[nH]c1=O | > 500 µM |
| Cc1cn([C@H]2C[C@@H](n3cccc3)[C@@H](CO)O2)c(=O)[nH]c1=O | > 500 µM |
| Cc1cn([C@H]2C[C@@H](n3ccnn3)[C@@H](CO)O2)c(=O)[nH]c1=O | > 500 µM |
| Cc1cn([C@@H]2O[C@H](CO)C[C@H]2n2cncn2)c(=O)[nH]c1=O | > 500 µM |
| Cc1cn([C@H]2C[C@@H](n3cnnc3)[C@@H](CO)O2)c(=O)[nH]c1=O | 4.8 µM |
| Cc1cn([C@H]2C[C@@H](n3ccnc3)[C@@H](CO)O2)c(=O)[nH]c1=O | > 500 µM |
| Cc1cn([C@H]2C[C@@H](n3cccn3)[C@@H](CO)O2)c(=O)[nH]c1=O | > 500 µM |
| Cc1cn([C@@H]2O[C@H](CO)[C@@H](O)C2n2cncn2)c(=O)[nH]c1=O (stereo partly drawn) | > 500 µM |

Test system: C3H/3T3
Experiment: Inhibitory effect on MSV-induced transformation of C3H/3T3 cells
Assay type: functional
Conditions: Mus musculus, read-out: ED50 (the source's name)
Procedure, shortened: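 Murine embryo fibroblast C3H/3T3 cells infected with Moloney murine sarcoma virus; the read-out is inhibition of virus-induced cell transformation.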

| SMILES | EC50 |
| --- | --- |
| Cc1cn([C@@H]2O[C@H](CO)[C@H](n3cncn3)C2O)c(=O)[nH]c1=O (stereo partly drawn) | > 100 µM |
| Cc1cn([C@@H]2O[C@H](CO)[C@H](n3cccn3)C2O)c(=O)[nH]c1=O (stereo partly drawn) | > 100 µM |
| Cc1cn([C@H]2C[C@@H](NC=O)[C@@H](CO)O2)c(=O)[nH]c1=O | > 100 µM |
| Cc1cn([C@@H]2O[C@H](CO)[C@H](n3ccnc3)C2O)c(=O)[nH]c1=O (stereo partly drawn) | > 100 µM |
| Cc1cn([C@H]2C[C@@H](n3cncn3)[C@@H](CO)O2)c(=O)[nH]c1=O | > 100 µM |
| Cc1cn([C@H]2C[C@@H](n3cccc3)[C@@H](CO)O2)c(=O)[nH]c1=O | 91 µM |
| Cc1cn([C@H]2C[C@@H](n3ccnn3)[C@@H](CO)O2)c(=O)[nH]c1=O | > 100 µM |
| Cc1cn([C@@H]2O[C@H](CO)C[C@H]2n2cncn2)c(=O)[nH]c1=O | > 100 µM |
| Cc1cn([C@H]2C[C@@H](n3cnnc3)[C@@H](CO)O2)c(=O)[nH]c1=O | > 100 µM |
| Cc1cn([C@H]2C[C@@H](n3ccnc3)[C@@H](CO)O2)c(=O)[nH]c1=O | > 100 µM |
| Cc1cn([C@H]2C[C@@H](n3cccn3)[C@@H](CO)O2)c(=O)[nH]c1=O | > 100 µM |
| Cc1cn([C@@H]2O[C@H](CO)[C@@H](O)C2n2cncn2)c(=O)[nH]c1=O (stereo partly drawn) | > 100 µM |

Test system: MT4
Experiment: Effective dose of compound required to achieve 50% protection of MT-4 cells against the cytopathic effect of HIV
Assay type: functional
Conditions: Homo sapiens, read-out: ED50 (the source's name)
Procedure, shortened: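 HIV-1 strain HTLV-III_B in human MT-4 cells; the read-out is inhibition of virus-induced cytopathic effect. ED50 is the dose giving 50% protection of the cells.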

| SMILES | EC50 |
| --- | --- |
| Cc1cn([C@@H]2O[C@H](CO)[C@H](n3cncn3)C2O)c(=O)[nH]c1=O (stereo partly drawn) | > 500 µM |
| Cc1cn([C@@H]2O[C@H](CO)[C@H](n3cccn3)C2O)c(=O)[nH]c1=O (stereo partly drawn) | > 100 µM |
| Cc1cn([C@H]2C[C@@H](NC=O)[C@@H](CO)O2)c(=O)[nH]c1=O | > 100 µM |
| Cc1cn([C@@H]2O[C@H](CO)[C@H](n3ccnc3)C2O)c(=O)[nH]c1=O (stereo partly drawn) | > 500 µM |
| Cc1cn([C@H]2C[C@@H](n3cncn3)[C@@H](CO)O2)c(=O)[nH]c1=O | > 500 µM |
| Cc1cn([C@H]2C[C@@H](n3cccc3)[C@@H](CO)O2)c(=O)[nH]c1=O | 201 µM |
| Cc1cn([C@H]2C[C@@H](n3ccnn3)[C@@H](CO)O2)c(=O)[nH]c1=O | > 500 µM |
| Cc1cn([C@@H]2O[C@H](CO)C[C@H]2n2cncn2)c(=O)[nH]c1=O | > 500 µM |
| Cc1cn([C@H]2C[C@@H](n3cnnc3)[C@@H](CO)O2)c(=O)[nH]c1=O | > 5 µM |
| Cc1cn([C@H]2C[C@@H](n3ccnc3)[C@@H](CO)O2)c(=O)[nH]c1=O | > 500 µM |
| Cc1cn([C@H]2C[C@@H](n3cccn3)[C@@H](CO)O2)c(=O)[nH]c1=O | > 500 µM |
| Cc1cn([C@@H]2O[C@H](CO)[C@@H](O)C2n2cncn2)c(=O)[nH]c1=O (stereo partly drawn) | > 500 µM |
